# Screening results (PubChem)
# p47phox inh: blocks human p47phox regulatory protein of NADPH oxidases | P14598 | p47phox/p22phox peptide binding, fluorescence polarization, 2 h | 220,000 tested, 0.53% active | inhibition, % at 24.7 µM;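 active = inhibition above about 30%, limit read from the data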
# Target sequence (P14598 whole entry, looked up): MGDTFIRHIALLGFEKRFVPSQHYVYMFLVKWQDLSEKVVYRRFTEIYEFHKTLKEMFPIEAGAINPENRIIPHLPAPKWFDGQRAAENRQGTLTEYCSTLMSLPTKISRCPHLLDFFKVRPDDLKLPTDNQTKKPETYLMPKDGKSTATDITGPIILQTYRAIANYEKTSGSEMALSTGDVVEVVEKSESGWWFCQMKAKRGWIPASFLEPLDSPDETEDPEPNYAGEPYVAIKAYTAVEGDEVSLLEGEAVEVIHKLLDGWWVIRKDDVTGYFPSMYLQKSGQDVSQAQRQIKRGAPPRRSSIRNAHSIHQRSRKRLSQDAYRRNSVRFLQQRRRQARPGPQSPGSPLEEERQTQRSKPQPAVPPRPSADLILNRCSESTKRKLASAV
# Yeast growth inh: chemicals that inhibit yeast BB579 growth in restrictive medium (lifespan-shortening candidates) | S. cerevisiae BB579 growth, OD615, 48 h | inhibition, % at 10 µM | 140,000 tested, 0.51% active;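 active = inhibition above a set limit, 3 SD over the mean compound inhibition, cut at about 44% in these data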
#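 System: DeaD yeast strain BB579; buffer or medium: CSMM-D dextrose restrictive medium; technique: OD at 615 nm; schedule: 4 h cell preincubation, 48 h compound exposure, 30 °C humidified; doses: single 10 µM dose; controls: amphotericin B 10 µg/mL, positive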
# Tb hexokinase: T. brucei hexokinase 1 inhibition; 220,000 tested, 0.11% active; recombinant TbHK1, G6PDH-coupled NADH A340; inhibition, % at 10 µM;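 active = inhibition of 50% or more in the single-dose primary screen; inactive = inhibition below 50%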
# SDO1 yeast rescue: compounds rescuing growth of sdo1-depleted yeast, bone marrow failure model; S. cerevisiae sdo1-depleted JHY4D growth rescue, OD600 30 h; stronger effect = higher value; pdr5 snq2 efflux-pump mutant strain; z-score at 10 µM; 140,000 tested, 0.21% active; AID 817;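 active = z-score above 3 at both the 24 hr and the 30 hr optical density reads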
# Yeast life ext: extends the lifespan of yeast | inhibition of the nicotinamide effect, % at 10 µM | AID 775 | 130,000 tested, 0.68% active | S. cerevisiae growth with nicotinamide, OD615; deaD strain in restrictive glucose medium;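 active = inhibition above a set limit, placed 3 SD over the median of all compounds, cut at about 26% in these data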
#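 assay system = DeaD-strain S. cerevisiae | measured by = absorbance at 615 nm | probe or stimulus = nicotinamide 1.5 mM | buffer or medium = CSMM-D glucose medium, restrictive | times = 48 h at 30 °C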
# RBBP9 inh: inhibitors of human serine hydrolase RBBP9; O75884; recombinant RBBP9, FP-Rh probe fluorescence polarization; 220,000 tested, 0.2% active; inhibition, % at 7.94 µM;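 active = inhibition above the campaign mean of all tested compounds plus 3 SD, cut at about 14% in these data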
# Target sequence (O75884 whole entry, looked up): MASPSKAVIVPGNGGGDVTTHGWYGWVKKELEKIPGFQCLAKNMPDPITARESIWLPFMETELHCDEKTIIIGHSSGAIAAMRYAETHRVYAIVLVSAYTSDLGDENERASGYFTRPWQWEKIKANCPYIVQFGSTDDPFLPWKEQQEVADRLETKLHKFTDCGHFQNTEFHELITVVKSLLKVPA
#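 System: RBBP9 protein / Quantity: 2.5 µM RBBP9 dispensing solution, before mixing / Also added: Serine-hydrolase probe FP-Rh, 375 nM pre-mixing / Dosing: 7.94 µM single dose, 0.794% DMSO / Timing: enzyme-compound preincubation 30 min, then probe labeling 45 min, 25 °C / Signal: FP readout at 525/598 nm / Controls: DMSO-treated enzyme wells and wells lacking RBBP9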
# A number is an active result; - = inactive; . = no result shown. In the library only some 1.6% were active in any assay of this set; here they are far more common.
SMILES,p47phox inh,Yeast growth inh,Tb hexokinase,SDO1 yeast rescue,Yeast life ext,RBBP9 inh
CCOC(=O)c1c(C)nc2sc3c(=O)n(-c4ccc(C(C)=O)cc4)nnc3c2c1-c1ccc(Cl)cc1,59.6,-,-,-,-,-
CCC1CN(C(=O)Nc2ccc(C)cc2)c2cc(C)ccc2O1 (stereo not drawn),-,.,-,.,.,-
CCOC(=O)c1c[nH][nH]c1=O,-,.,-,.,.,-
C=CCn1c(=O)c(C(=O)NCCc2ccccc2)c(O)c2ccccc21,-,-,-,-,29,-
CCOc1ccc(NC(=O)CN2C(=O)/C(=C3\SC(=S)N(C4CCS(=O)(=O)C4)C3=O)c3ccccc32)cc1 (stereo not drawn),63,.,-,.,.,-
Cc1cccc(Oc2nc(CN3CCOCC3)nc3sc4c(c23)CCCC4)c1,-,-,-,-,33,-
CCCC(=O)C1C(=O)CC(CC(C)SCC)CC1=O (stereo not drawn),-,-,-,-,96.8,-
O=C(O)c1ccc(NC(=S)Nc2ccccc2)cc1,-,-,-,-,37,-
O=C(CSc1nc2[nH]ncc2c(=O)n1-c1ccccc1)N1CCCCCC1,-,.,-,.,.,-
COc1ccccc1-c1cc(C(F)(F)F)c(C#N)c(=O)[nH]1,-,.,-,.,.,-
Cc1sc2ncnc(N/N=C/c3ccccc3O)c2c1C,-,68.3,-,-,-,-
O=C(Nc1nnc(CCN2CCCCC2)s1)c1ccc(Cl)cc1Cl,-,.,-,.,.,-
CCn1c(=O)c(C(=O)Nc2nc3ccccc3[nH]2)c(O)c2ccccc21,-,67.3,-,-,-,-
CCN1C(=O)C2C(c3ccc(O)c(OC)c3)NC(C)(C(=O)OC)C2C1=O (stereo not drawn),38.4,-,-,-,-,-
COc1ccccc1C(=O)Oc1ccc2c(c1)O/C(=C\c1ccncc1)C2=O,-,-,-,-,47,-
Cc1cc([N+](=O)[O-])ccc1-c1ccc(C2Nc3ccccc3C(=O)N2O)o1 (stereo not drawn),-,50,-,-,-,-
CCOC(=O)c1c(C)[nH]c(C(=O)NCc2ccco2)c1C,-,.,-,.,.,-
CCOC(=O)/C(=C\c1cccnc1)C(=O)c1cc(C(C)=O)c(Nc2ccccc2)s1,-,-,-,-,33,-
Cn1c(=O)c2c(nc(Br)n2Cc2ccccc2Cl)n(C)c1=O,-,-,-,-,-,-
COc1ccc(-c2cc3ccccc3n2CC(O)CN2CCCCC2)cc1 (stereo not drawn),-,.,-,.,.,-
Cc1ccc(Nc2cnn(C34CC5CC(CC(CC(=O)O)(C5)C3)C4)c(=O)c2Cl)c(Cl)c1,-,.,-,.,.,-
O=C(CN1N=C(c2ccccc2)CCC1=O)NCc1cccs1,-,.,-,.,.,-
O=C(CC1CCS(=O)(=O)C1)Nc1ccc[nH]c1=O (stereo not drawn),-,-,-,-,-,16
OC(C#CCN1CCCC1)(c1ccccc1)c1cccnc1 (stereo not drawn),-,.,-,.,.,-
O=C(CSc1nnc2scc(-c3ccccc3)n12)Nc1nsc(-c2ccccc2)n1,45,-,-,-,-,-
SMILES,p47phox inh,Yeast growth inh,Tb hexokinase,SDO1 yeast rescue,Yeast life ext,RBBP9 inh
COc1ccc(CN2CCC(N(CCc3ccccc3)Cc3ccccc3)CC2)c(OC)c1,-,.,-,.,.,-
CN1CCN(CC(=O)N2CCn3c4c(c5cc(C6CCCCC6)ccc53)CCCC42)CC1 (stereo not drawn),31,100,-,-,-,-
CCN(CC)S(=O)(=O)c1cc(C(=O)Nc2ccncc2)ccc1Cl,-,-,-,-,-,-
COc1ccccc1Oc1ccc2c(c1)C(=O)N(c1cccc(O)c1)C2=O,-,-,-,-,-,-
COc1cc(/C=N/NC(=O)Nc2ccccc2)ccc1OC(C)=O,-,-,-,-,-,-
Oc1ccccc1C1Nc2cccc3cccc(c23)N1,-,-,-,-,-,-
O=C(Nc1nnc(-c2ccccc2Cl)o1)c1cccnc1,-,-,-,-,34,-
CC1=NN(c2ccc(C(F)(F)F)cn2)C(=O)C1,-,-,-,-,58,-
CC(CNS(=O)(=O)c1ccccc1)(c1ccccc1)N1CCCCC1 (stereo not drawn),-,.,-,.,.,-
O=C(CCC(=O)N(CC(=O)NC1CCCCC1)CC1CCCO1)Nc1nccs1 (stereo not drawn),-,.,-,.,.,-
Nc1c(C(=O)O)ccc2c1C(=O)c1ccccc1C2=O,76.8,.,-,.,.,-
CCc1cc2c(=O)c(Oc3ccccc3)c(C)oc2cc1O,-,-,-,-,69,-
CCc1n[nH]c(=O)n1Cn1c(CC)n[nH]c1=O,37,-,-,-,-,-
Cc1cc(C(=O)Nc2nnc(-c3ccccc3)s2)no1,-,-,-,-,27,-
O=C(/C(=C/c1ccc(Cl)cc1)c1nc2ccccc2[nH]1)c1cccs1,-,-,-,-,31,-
C=CCn1cc(C(=O)OCC)c(=O)c2ccc(F)cc21,-,.,-,.,.,-
Cc1[nH]nc2nc3c(c(OC(=O)c4ccccc4)c12)c(=O)n(C)c(=O)n3C,-,-,-,-,52.4,-
CCN(CC)C1=NS(=O)(=O)c2cc([N+](=O)[O-])ccc21,56,.,-,.,.,-
Cc1cccc(-n2cc(-c3ccccc3)c3c(N4CCOCC4)ncnc32)c1,-,.,-,.,.,-
Cc1nc(-c2noc(-c3ccc(Cl)cc3)n2)c(C(F)(F)F)o1,-,.,-,.,.,-
CCOC(=O)Cn1c(=O)c2c(nc3n2CCN3Cc2ccccc2)n(C)c1=O,-,-,-,-,29,-
Cc1cc(C(=O)COC(=O)c2ccc[nH]c2=O)c(C)n1-c1ccc(F)cc1,-,54,-,-,-,-
COc1ccc(C(=O)NC(=S)NNC(=O)c2ccc(NC(=O)C(C)C)cc2)cc1,-,-,-,-,33,-
CCc1ccc(N2C(=O)CC(N3CCN(Cc4ccc5c(c4)OCO5)CC3)C2=O)cc1 (stereo not drawn),-,.,-,.,.,-
Cc1cnn(-c2nc(-c3ccccc3)cc(-c3ccccc3)n2)c1,-,.,-,.,.,-
SMILES,p47phox inh,Yeast growth inh,Tb hexokinase,SDO1 yeast rescue,Yeast life ext,RBBP9 inh
COc1ccc2c(=O)c3c(=O)n(Cc4ccco4)c(C(C)C)nc3oc2c1,-,-,-,-,.,-
Cc1cccc(N/C(N)=N/c2nc(CSc3ccc(Cl)cc3)cc(=O)[nH]2)c1,-,.,-,.,.,-
Cc1ccc(-c2nnc(-c3ccc4c(c3)OCO4)o2)cc1,131,.,-,.,.,-
CCN(CC)CCn1nc2c3c(cccc3c1=O)-c1ccccc1-2,-,.,-,.,.,-
O=C1c2ccccc2-c2onc3c(Oc4ccccc4)cc(O)c1c23,-,-,-,-,92,-
CCCS(=O)(=O)c1nnnn1-c1cccc(OC)c1,-,96,-,-,-,-
CC1CC(C)(C)NC(=S)N1CC(=O)N1CCN(Cc2ccc3c(c2)OCO3)CC1 (stereo not drawn),-,.,-,.,.,-
